PHOSPHO1 inh = inhibitors of human PHOSPHO1 phosphatase | AID 1565 | recombinant PHOSPHO1, absorbance phosphatase assay | inhibition, % at 13.3 µM | 1.1% of 290,000 active; in the data active = inhibition above about 60%
Efa HMGR inh = E. faecalis class II HMG-CoA reductase inhibition; 0.41% of 190,000 active; inhibition, % at 10 µM; purified E. faecalis HMGR, NADPH absorbance 340 nm kinetic; AID 1066;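 active = inhibition above a set limit, the median over all tested compounds plus 3 SD, cut at about 9.5% in these data; inconclusive = no clear call, values can overlap the other calls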;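 note: enzyme runs in reverse so mevalonate oxidation gives rising NADPH absorbance; 0% = complete reaction with DMSO and 100% = background rate lacking mevalonate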
Runt-CBFb FRET = blocks binding of human RUNX1 Runt domain to CBFb; AID 1496; inhibition, % at 20 µM; Q01196+Q13951; Cerulean-Runt/Venus-CBFb FRET ratio 530/480, 1 h; 0.46% of 220,000 active;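 active = inhibition over about 50% at 20 µM in the single-dose screen, limit read from the data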;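 note: 0% = DMSO wells and 100% = excess unlabeled CBFb competitor control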
Target sequence (Q01196 whole entry, looked up, the tested form may be a part): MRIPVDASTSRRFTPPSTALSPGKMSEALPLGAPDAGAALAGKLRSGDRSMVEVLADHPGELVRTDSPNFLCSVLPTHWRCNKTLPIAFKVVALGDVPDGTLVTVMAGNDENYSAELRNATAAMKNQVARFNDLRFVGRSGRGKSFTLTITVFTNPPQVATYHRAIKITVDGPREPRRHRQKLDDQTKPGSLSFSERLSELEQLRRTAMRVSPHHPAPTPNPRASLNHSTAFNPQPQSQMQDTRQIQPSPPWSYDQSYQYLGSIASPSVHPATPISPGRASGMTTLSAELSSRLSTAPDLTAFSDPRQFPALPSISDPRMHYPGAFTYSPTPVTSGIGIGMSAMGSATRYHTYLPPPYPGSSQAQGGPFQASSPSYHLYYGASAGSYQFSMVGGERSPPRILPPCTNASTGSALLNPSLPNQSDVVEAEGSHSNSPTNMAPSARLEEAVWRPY
Target sequence (Q13951 whole entry, looked up, the tested form may be a part): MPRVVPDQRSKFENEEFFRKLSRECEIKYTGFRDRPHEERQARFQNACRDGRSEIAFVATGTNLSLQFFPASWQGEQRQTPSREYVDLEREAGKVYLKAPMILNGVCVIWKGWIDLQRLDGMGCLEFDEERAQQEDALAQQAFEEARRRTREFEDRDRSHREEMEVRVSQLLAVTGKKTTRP
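Doses: 20 µM compound in 1% DMSO | Material: Cerulean-labeled Runt domain protein | Amount: Each fluorescent fusion protein 100 nM | Schedule: Two 1 h room-temperature incubations shielded from light | Measured by: FRET fluorescence | Evaluation: Loss of energy transfer signal | Controls: Unlabeled CBFb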
Runt-SMMHC FRET = Runt domain-CBFb-SMMHC interaction inhibition | Q01196+Q13951 | Cerulean-Runt/Venus-CBFb-SMMHC FRET ratio 530/480, 1 h | inhibition, % at 20 µM | 0.74% of 220,000 active | AID 1434;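 active = mean inhibition across duplicate retests at 20 µM reaching about 50%, limit read from the data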;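 note: 0% = DMSO wells and 100% = wells with excess untagged CBFb-SMMHC; inhibitors lower the FRET ratio by blocking Runt binding to CBFb-SMMHC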
Wee1 stabilizer = human Wee1 degradation inhibition, primary screen; P30291; HeLa Luc-Wee1K328M stability, luciferase luminescence; 100% = proteasome inhibitor MG132 effect; reporter increase, % at 5 µM; 1.2% of 220,000 active;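 active = activation above the mean of all tested compounds plus 3 SD, set per screening run, cut at about 8.8% in these data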;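 note: cells exposed to compound for 20 h before luminescence read; 0% = DMSO alone and 100% = MG132 at 30 µM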
RanGTP-Impb inh = inhibitors of RanGTP-importin-beta interaction, primary screen, biochemical, FRET, CFP-Ran, YFP-importin-beta, homogeneous | cell-free CFP-Ran/YFP-importin-beta FRET ratio | inhibition, % (no concentration beside the values) | 1.1% of 300,000 active | AID 2216;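 active = more than half of the replicate wells show a fall in the fluorescence ratio signal beyond about 16%, limit read from the data, passing the limit was not always enough; inconclusive = exactly half of the replicate wells pass the set limit; inactive = fewer than half of replicates pass the limit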;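 note: 0% = DMSO wells and 100% = Ran loaded with GDP instead of GTP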
Wee1 stab conf = confirmation of human Wee1 degradation inhibitors; shares compounds with Wee1 stabilizer; HeLa Luc-Wee1K328M degradation, luminescence; vehicle 0%, proteasome-blocked wells 100%; activation, % at 5 µM; 4% of 1,100 active; AID 1410; in the data active = activation above about 8.9%
Starred values were filed as active, the others as inactive. Sampled rows, rich in hits. Any-hit rate of the full collection: about 3.4%.

How did Cn1c(CCc2ccc(N)cc2)nc2ccccc21 do in these assays?
PHOSPHO1 inh: 24.5; Efa HMGR inh: -5.9; Runt-CBFb FRET: 2.2; Runt-SMMHC FRET: -3.1; Wee1 stabilizer: 17.7*; RanGTP-Impb inh: 7.7; Wee1 stab conf: 3.7

How did Clc1ccc(/C=N/Nc2nnc(-c3ncc[nH]3)c3ccccc23)cc1 do in these assays?
PHOSPHO1 inh: -11.4; Efa HMGR inh: -4.2; Runt-CBFb FRET: -6.3; Runt-SMMHC FRET: -4.7; Wee1 stabilizer: -1.2; RanGTP-Impb inh: -2.4

Results for CC1CC(C)CN(C(=O)CCC(=O)Nc2nnc(C(C)C)s2)C1 (centres undefined) ?
PHOSPHO1 inh: -9.1; RanGTP-Impb inh: 5.6

How did CC1CCCN(C(=O)C2CCN(CCCc3ccccc3)CC2)C1 (centres undefined) do in these assays?
PHOSPHO1 inh: 23.9; Efa HMGR inh: -2.8; Runt-CBFb FRET: 2.1; Runt-SMMHC FRET: -9.5; Wee1 stabilizer: -2.7; RanGTP-Impb inh: -0.7

How did CCOC(=O)c1c(NC(=O)OC)sc2c1CCC2 do in these assays?
PHOSPHO1 inh: 2.1; Efa HMGR inh: -4.8; Runt-CBFb FRET: -2.8; Runt-SMMHC FRET: 0.4; Wee1 stabilizer: -0.4; RanGTP-Impb inh: -0.9

How did O=C(O)C(=O)/C(=C\c1ccc(Cl)cc1)c1ccc2ccccc2n1 do in these assays?
PHOSPHO1 inh: 24.1; Efa HMGR inh: 0.3; Runt-CBFb FRET: 39.2; Runt-SMMHC FRET: 96.0*; Wee1 stabilizer: -0.5; RanGTP-Impb inh: -4.6

How did CCOC(=O)C1=C(c2ccccc2)O/C(=C(/C#N)C(F)(F)F)S1 do in these assays?
PHOSPHO1 inh: 23.8; Efa HMGR inh: 0.6; Runt-CBFb FRET: -4.7; Runt-SMMHC FRET: 0.7; Wee1 stabilizer: 24.1*; RanGTP-Impb inh: 0.4; Wee1 stab conf: 87.2*

What do the screens show for `Cc1cc(C)nc(N2CCCC(C(=O)Nc3nc4ccc(S(C)(=O)=O)cc4s3)C2)n1` (centres undefined)?
PHOSPHO1 inh: 17.5; Efa HMGR inh: -0.6; Runt-CBFb FRET: -3.7; Runt-SMMHC FRET: -8.1; Wee1 stabilizer: 10.9*; RanGTP-Impb inh: inconclusive; Wee1 stab conf: -1.6

What do the screens show for `CCN(CC)C(=O)c1sc2c(c1C)c(=O)n(-c1ccc(OC)cc1OC)c(=O)n2CC(=O)c1ccccc1`?
PHOSPHO1 inh: -12.7; Efa HMGR inh: -6.2; Runt-CBFb FRET: -1.8; Runt-SMMHC FRET: -3.4; Wee1 stabilizer: 11.9*; RanGTP-Impb inh: 2.1; Wee1 stab conf: -1.0

Results for CC(C)OC(=O)CSc1nc2c(cc1C#N)CCCCC2 ?
PHOSPHO1 inh: 14.6; Efa HMGR inh: -5.0; Runt-CBFb FRET: -2.8; Runt-SMMHC FRET: -1.8; Wee1 stabilizer: 0.4; RanGTP-Impb inh: 2.7

Results for CCCCNC(=O)Nc1nc(SCC(=O)OCC)n[nH]1 ?
PHOSPHO1 inh: 30.4; Efa HMGR inh: 2.8; Runt-CBFb FRET: 0.1; Runt-SMMHC FRET: -3.8; Wee1 stabilizer: -1.8; RanGTP-Impb inh: 1.6

Results for COc1cccc(NC(=O)C2CC(=O)OC23CCOC(C)(C)C3)c1 (centres undefined) ?
PHOSPHO1 inh: -27.7; Efa HMGR inh: -1.9; Runt-CBFb FRET: -0.7; Runt-SMMHC FRET: -0.9; Wee1 stabilizer: 23.7*; RanGTP-Impb inh: 2.4; Wee1 stab conf: 2.2

What do the screens show for `O=C(OCc1nnc(-c2ccccc2)o1)c1cccc(S(=O)(=O)N2CCOCC2)c1`?
RanGTP-Impb inh: -0.9

What do the screens show for `O=C(Oc1ccc(=O)n(-c2ccccc2)n1)c1cccc(Cl)c1`?
PHOSPHO1 inh: 37.3; Efa HMGR inh: -2.8; Runt-CBFb FRET: -2.3; Runt-SMMHC FRET: -6.0; Wee1 stabilizer: 11.1*; RanGTP-Impb inh: -1.4; Wee1 stab conf: 2.9

What do the screens show for `Cc1cc(C)nc(-n2nc(C)cc2NC(=O)c2cccc(S(=O)(=O)N3CCOCC3)c2)n1`?
PHOSPHO1 inh: -4.1; Efa HMGR inh: -3.8; Runt-CBFb FRET: 4.7; Runt-SMMHC FRET: 0.7; Wee1 stabilizer: 1.1

Results for COc1ccc(C2CC(=O)c3sc(N)nc3C2)cc1 (centres undefined) ?
PHOSPHO1 inh: 15.2; Efa HMGR inh: -5.9; Runt-CBFb FRET: 6.0; Runt-SMMHC FRET: 14.4; Wee1 stabilizer: 3.0; RanGTP-Impb inh: inconclusive

Results for Cc1ccc2c(CSc3nnc(C4CC4)n3N)cc(=O)oc2c1C ?
PHOSPHO1 inh: 51.2; Efa HMGR inh: -2.9; Runt-CBFb FRET: -1.8; Runt-SMMHC FRET: -44.2; Wee1 stabilizer: 11.5*; RanGTP-Impb inh: 3.6; Wee1 stab conf: 1.7

How did COCCCNC(=O)Cn1cnc2sc(C)c(S(=O)(=O)N3CC(C)CC(C)C3)c2c1=O (centres undefined) do in these assays?
PHOSPHO1 inh: 23.0; RanGTP-Impb inh: -0.6

How did O=C1CN(C(=O)COc2cccc(F)c2)c2ccccc2N1 do in these assays?
PHOSPHO1 inh: 14.1; Efa HMGR inh: 1.3; Runt-CBFb FRET: 1.6; Runt-SMMHC FRET: 3.3; Wee1 stabilizer: -2.9; RanGTP-Impb inh: -2.0

How did CC(=O)N(C)c1ccc(N=Nc2c(C)[nH]n(C(N)=S)c2=O)cc1 do in these assays?
PHOSPHO1 inh: -5.1; Efa HMGR inh: -5.6; Runt-CBFb FRET: -0.1; Runt-SMMHC FRET: -2.4; Wee1 stabilizer: 17.1*; RanGTP-Impb inh: -0.3; Wee1 stab conf: 2.3

Results for Cc1nc(Nc2ccccc2Cl)sc1C(=O)Nc1ccccc1 ?
PHOSPHO1 inh: 3.5; Efa HMGR inh: -6.4; Runt-CBFb FRET: 0.2; Runt-SMMHC FRET: -0.1; Wee1 stabilizer: 16.8*; RanGTP-Impb inh: inconclusive; Wee1 stab conf: 2.1

How did CCOc1ccccc1C(=O)NCC(=O)NCCCSc1ccccc1 do in these assays?
PHOSPHO1 inh: 17.4; RanGTP-Impb inh: -2.5

How did CC(C)(C)NC(=O)/C(=C/c1ccccc1F)NC(=O)c1ccc([N+](=O)[O-])cc1 do in these assays?
PHOSPHO1 inh: 45.5; Efa HMGR inh: 2.0; Runt-CBFb FRET: 0.4; Runt-SMMHC FRET: 2.8; Wee1 stabilizer: 15.4*; RanGTP-Impb inh: 0.8; Wee1 stab conf: 2.0

Results for CCCNc1cc(C)c(C#N)c2nc3ccccc3n12 ?
PHOSPHO1 inh: -0.8; Efa HMGR inh: -1.4; Runt-CBFb FRET: 13.0; Runt-SMMHC FRET: 44.6; Wee1 stabilizer: 1.6

Results for Cn1c(/C(C#N)=C/c2ccncc2)nc2ccccc21 ?
PHOSPHO1 inh: 16.1; Efa HMGR inh: 2.2; Runt-CBFb FRET: 14.7; Runt-SMMHC FRET: 10.6; Wee1 stabilizer: -0.6

Results for CCOC(=O)c1c(NC(=O)CC2SC(N)=NC2=O)sc(C)c1C (centres undefined) ?
PHOSPHO1 inh: 32.8; Efa HMGR inh: -3.7; Runt-CBFb FRET: -4.2; Runt-SMMHC FRET: 1.2; Wee1 stabilizer: 7.3; RanGTP-Impb inh: 2.9

How did Cc1nnc(SCC(=O)Nc2nsc(-c3ccc(C(C)(C)C)cc3)n2)s1 do in these assays?
PHOSPHO1 inh: 0.3; Efa HMGR inh: 9.3; Runt-CBFb FRET: -4.9; Runt-SMMHC FRET: 1.1; Wee1 stabilizer: 18.2*; RanGTP-Impb inh: 2.3; Wee1 stab conf: 1.5

How did Cc1nc(N)nc(COc2ccccc2)n1 do in these assays?
PHOSPHO1 inh: 18.9; Runt-CBFb FRET: -0.5; Runt-SMMHC FRET: -1.8; Wee1 stabilizer: -1.4; RanGTP-Impb inh: -0.4

How did CC(=O)Nc1ccc(NC(=O)C(C)N(C)CC(=O)Nc2ccccc2Br)cc1 (centres undefined) do in these assays?
PHOSPHO1 inh: 41.9; RanGTP-Impb inh: 0.7

Results for C=CCC1Cc2c(cccc2[N+](=O)[O-])C(CC=C)N1 (centres undefined) ?
PHOSPHO1 inh: 24.1; Efa HMGR inh: -0.6; Runt-CBFb FRET: -2.5; Runt-SMMHC FRET: -1.7; Wee1 stabilizer: 3.3; RanGTP-Impb inh: -2.8

How did O=C(Nc1cccc(Br)c1)c1ccc(OC2CSC2)cc1 do in these assays?
PHOSPHO1 inh: -11.2; Efa HMGR inh: -5.2; Runt-CBFb FRET: 5.7; Runt-SMMHC FRET: 2.4; Wee1 stabilizer: 14.3*; RanGTP-Impb inh: -3.1; Wee1 stab conf: 0.9

What do the screens show for `C/C(=N\Nc1ccc(S(=O)(=O)Nc2ccc(Cl)cc2)cc1[N+](=O)[O-])c1ccc(N2CCOCC2)cc1`?
PHOSPHO1 inh: -4.0; Efa HMGR inh: 0.8; Runt-CBFb FRET: -5.4; Runt-SMMHC FRET: -2.9; Wee1 stabilizer: 11.9*; RanGTP-Impb inh: -0.7; Wee1 stab conf: 0.0

Screening results: PubChem, several laboratories
